Measurements: ChEMBL document CHEMBL4513216, “Probing the Open Global Health Chemical Diversity Library for Multistage-Active Starting Points for Next-Generation Antimalarials” (ACS Infect Dis, 2020)

Test: Toxicity liver stage against HepG2, at 10uM
Format: cell-based
Parameters: test concentration 10 uM, cell line HepG2-A16-CD81EGFP
Settings: human, HepG2-A16-CD81EGFP cells; read-out: INHIBITION
Summary of the method: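 Uninfected HepG2-A16-CD81EGFP cells, 3 × 10^3 per well, 1536-well, plated on prespotted compound at 10 μM final, parasite-free screening media added to match infected plates; puromycin 10 μM positive, DMSO 0.5% negative; run in parallel with 48 h PbLuc assay at 37 °C, 5% CO2; viability by CellTiter-Glo luminescence, normalized to controls.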

| SMILES | cytotoxicity at 10 µM [%] |
| --- | --- |
| Cn1ncc2c1CCCN(C(=O)C1CCC1)C2 | -3.15 |
| CN(CC(=O)NCCc1ccccn1)C(=O)c1cccs1 | 2.26 |
| COc1ccc(-c2nnc([C@H]3CCN(CC(C)(C)C)C3)o2)cc1 | -3.43 |
| CC(C)(C)C(=O)CN1Cc2ccccc2NCCC1=O | -3.19 |
| CC1CC(=O)c2cc(C(=O)N3CCc4ccccc4C3)c(=O)[nH]c2C1 (configuration not stated) | -4.65 |
| CCS(=O)(=O)N1CCC(c2nnc(C3CC3)o2)CC1 | -10.7 |
| COc1ccccc1NC(=O)CSC1CCc2ccccc2NC1=O (configuration not stated) | 20 |
| CCOc1cccc(CNc2ccccc2C(=O)OC)c1O | 6.69 |
| CC(C)c1nnc2ccc(N3CCC(C(N)=O)CC3)nn12 | 8.63 |
| CCn1cc(NC(=O)C(C)n2ncc(Cl)c2C)c(C(=O)NCC(C)C)n1 (configuration not stated) | 0.557 |
| C=CNC(=O)c1nnc2ccc(N3CCOCC3)cc2n1 | 8.85 |
| CNC(=O)C1(C)CN(S(=O)(=O)c2cccc(OC)c2)CCO1 (configuration not stated) | -1.43 |
| CN(C)C(=O)c1cncnc1-c1ccc(CNC(=O)C2CC2)cc1 | 2.33 |
| Cc1onc(-c2ccncc2)c1C(=O)NC1CCCOC1 (configuration not stated) | 4.51 |
| Cc1c(C(=O)N2CCC(C(=O)c3nc4ccccc4s3)CC2)cnn1C | 6.32 |
| CN1CCC(c2nnc3n2CCN(S(=O)(=O)c2ccccc2Cl)C3)CC1 | 2.58 |
| COc1ccc(CC(=O)N2CCN(Cc3ccco3)C[C@H]2C)cc1OC | 1.02 |
| Cc1cc2c(c(=O)n1CCC(=O)O)C=CC(C)(C)O2 | 10.8 |
| CC(Cn1cc(Cl)cn1)C(=O)Nc1ccc(CN2CCCCCC2)cc1 (configuration not stated) | 8.66 |
| Cc1nc(C2CCN2c2ncccn2)cc(N(C)C)n1 (configuration not stated) | -4.8 |
| O=C(O)c1ccc(=O)n(CC(c2ccc(Cl)cc2)N2CCCCCC2)c1 (configuration not stated) | 1.12 |

| SMILES | cytotoxicity at 10 µM [%] |
| --- | --- |
| Cc1cc(C(F)(F)F)n2nc(C3CCN(S(=O)(=O)N(C)C)CC3)cc2n1 | -2.88 |
| Oc1cc(C2CCCCN2Cc2ccsc2)nc(-c2ccncc2)n1 (configuration not stated) | 9.89 |
| CCc1cc(C(=O)N[C@@H]2CC[C@@H](N3CCOCC3)[C@@H]2O)no1 | 37.5 |
| Nc1nccnc1C1CN(C(=O)c2ccc3c(c2)OCO3)CCO1 (configuration not stated) | -23.7 |
| NC(=O)CN1CCOCC(Cc2ccccc2Cl)C1 (configuration not stated) | 3.18 |
| CCc1nnc(Nc2cccc(C3CCN(C(=O)CO)CC3)n2)s1 | -3.86 |
| O=c1[nH]c(-c2ccccn2)nc2c1CCN(Cc1cccc(O)c1)C2 | -17.6 |
| O=C(C1CCCC1)N1CC2(CCNC2)OCc2ccccc21 (configuration not stated) | 8.9 |
| COc1ccccc1CN1CCCC2(Cc3ccccc3CNC2=O)C1 (configuration not stated) | 6.2 |
| COCCN(Cc1ccccn1)C(=O)CC1OCCc2ccccc21 (configuration not stated) | -42.5 |
| CNC(=O)c1cccc(CCNC2CCSc3ccccc32)c1 (configuration not stated) | 3.42 |
| O=C(NCCc1nncn1C1CC1)C1SCCc2sccc21 (configuration not stated) | -1.6 |
| Cc1cn2c(CN(C)C(=O)c3ncoc3C)c(C)nc2s1 | -3.28 |
| CCOC(C)c1nc(CN2CCC(C3OCCO3)CC2)cs1 (configuration not stated) | -1.91 |
| CN(C)C(=O)CCNC(=O)c1cnc(-c2ccccc2)nc1 | 4.87 |
| CC(=O)N1CCN(C(=O)CN2CCN(c3cccc(C)c3)CC2)CC1 | -1.75 |
| Cc1cc(NC(=O)C(C)Nc2cccc(COCc3ccco3)c2)no1 (configuration not stated) | -1.42 |
| CCCc1nn(C2CCN(C(C)C)C2=O)c(=O)o1 (configuration not stated) | -3.59 |
| Cn1c(CCCNc2nccnc2C#N)nc2ccccc21 | -8.98 |
| Cc1noc(C)c1CN(C)C(=O)c1ccc2c(c1O)OC(C)(C)C2 | -2.92 |
| Cc1ccc(-c2ncc(CNc3cnccc3CO)s2)o1 | -10.9 |

| SMILES | cytotoxicity at 10 µM [%] |
| --- | --- |
| COc1ccc(NC(=O)N2CCCCC2c2ncc[nH]2)cc1 (configuration not stated) | 10.4 |
| Cc1ccc(OCCNC(=O)C2CCOCC2)c(C)c1 | 16.4 |
| Cc1cc(C)n(CC2CCCCN2CC(=O)Nc2nncs2)n1 (configuration not stated) | -4.25 |
| COCCn1ccc(NC(=O)Nc2ccc(C(N)=O)c(F)c2)n1 | 2.63 |
| Cc1[nH]c(-c2ccccc2)nc1C(=O)N1CCC(O)(CO)CC1 | 1.1 |
| O=C(CCN1CCCCO1)NC1CCCN(CC2CCCCC2)C1 (configuration not stated) | 4.21 |
| Cc1cccnc1CCNC(=O)[C@@]12CNC[C@@H]1CN(S(C)(=O)=O)C2 | -0.973 |
| COc1cccc(N2CCN(C(=O)C(O)c3ccccc3Cl)CC2=O)c1 (configuration not stated) | 3.25 |
| COc1ccc(CN2CCC3(CCCNC3)C2)cc1Cn1cccn1 (configuration not stated) | -10.1 |
| CCc1cc(N2CCC(NCCc3ccccc3F)CC2)nc(C)n1 | 7.33 |
| O=S1(=O)CCC(n2cc(C3=CCN(CCn4cccc4)CC3)cn2)C1 (configuration not stated) | -8.5 |
| CCC(CO)N(Cc1ccccn1)C(=O)c1ncccc1C (configuration not stated) | 3.42 |
| CCC(C(=O)NCc1ccncc1)N(c1ccc(F)cc1)S(C)(=O)=O (configuration not stated) | -5.48 |
| CSc1nccc(N2CCN(C)C3(CCC(=O)N(CC4CC4)CC3)C2)n1 (configuration not stated) | 5.6 |
| CN(Cc1ccccc1CN1CCCC1)C(=O)c1c[nH]c(=O)[nH]1 | -3.99 |
| Cc1nc(CNC(=O)NCC(O)c2ccccc2)cs1 (configuration not stated) | 0.682 |
| Cc1nc(CN2CCCC(NCc3ccc(C(N)=O)cc3)C2)no1 (configuration not stated) | -9.47 |
| CN(C)c1ncccc1CNS(=O)(=O)c1ccc(F)c(F)c1 | -7.18 |
| Cc1nc(CN2CCC(N3CCN(C)C3=O)CC2)no1 | -22 |
| Cc1ccc(S(=O)(=O)NC(=O)COc2cccc(C(N)=O)c2)s1 | -12.7 |
| N#Cc1ccc(OCCN2CCn3c(nnc3C3CC3)C2)cc1 | -3.75 |

| SMILES | cytotoxicity at 10 µM [%] |
| --- | --- |
| OC(CNCCn1cccn1)c1cccc(Br)c1 (configuration not stated) | -5.98 |
| Cc1cnn(CC2CN(CC(=O)Nc3ccncc3)CCO2)c1 (configuration not stated) | -3.75 |
| COc1c(C2CCCN2Cc2nc(C)c(C)o2)c(C)nn1C (configuration not stated) | -2 |
| CC(C)(C)c1nc(CN(Cc2cccs2)CC2CCCO2)no1 (configuration not stated) | -10 |
| CC(C)N1CCN(C(=O)Cc2csc(-c3ccco3)n2)CC1 | -2.93 |
| CN(C)CC(=O)N1CCN(C(=O)c2cccc3[nH]ncc23)CC1 | -11.6 |
| CCn1cc(NC(=O)C2CCN(CC(=O)N3CCOCC3)CC2)cn1 | -3.46 |
| COCc1nc(C(=O)NS(=O)(=O)c2ccc(C)s2)cs1 | -4.61 |
| N#CC1(C(=O)NCCCNc2ccc(C(F)(F)F)cn2)CCCC1 | -6.36 |
| Cc1nnc2n1CCN(Cc1ncc(-c3ccc(Cl)cc3)o1)C2 | -17.7 |
| Clc1snnc1CN1CCCCC1Cn1cncn1 (configuration not stated) | -0.575 |
| Cc1ccc(-c2nc(CCNC(=O)CCN3CCOC3=O)co2)cc1 | 2.33 |
| CC(NC(=O)N1CCC(OCc2ccccc2)CC1)c1nncn1C (configuration not stated) | -1.49 |
| COCc1nc(C(=O)N2CCCC2c2noc(C(C)C)n2)cs1 (configuration not stated) | 0.866 |
| COc1cccc(Cn2c(C3CCNCC3)cc3cccnc32)c1 | 0.115 |
| CN(C)C(=O)[C@@H]1CCO[C@@H]2CCN(Cc3ccc4c(c3)OCO4)C[C@@H]21 | -3.76 |
| CO[C@@H]1CN(Cc2scnc2C)[C@@H]2CCCO[C@@H]21 | -6.34 |
| Cc1ncsc1CN1CC[C@H]2OCC[C@@]2(C(=O)NC(C)C)C1 | 9.38 |
| CC(C)(C)c1cc(CN2C[C@@H]3CC[C@H]2CN(Cc2cscn2)C3)n[nH]1 | 5.13 |
